According to ChEMBL document CHEMBL1153063 (Bioorg Med Chem Lett, 2009):

Legend:
[1] = molecular target: Neuronal acetylcholine receptor subunit alpha-7 (Rattus norvegicus, UniProt Q05941); assay: Displacement of [125I]BTX from rat alpha7 nAChR expressed in rat GH4C1 cells; format: cell-based, GH4-C1
Method in brief: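 GH₄C₁ cell binding with [¹²⁵I]-BTX; six-point dose–response curve in triplicate, values averaged.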

[2] = molecular target: Neuronal acetylcholine receptor subunit alpha-7 (Rattus norvegicus) (UniProt Q05941); assay: Agonist activity at rat alpha7 nAChR expressed in Xenopus oocytes at 32 uM by two-electrode voltage clamp technique relative to nicotine; format: functional, cell-based; conditions: Oocyte
Method in brief: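 Rat alpha7 nAChR cRNA (10–50 ng) injected into Xenopus oocytes defolliculated with collagenase (1.3 mg/mL, 3 h); oocytes kept in Barth's saline up to 2 weeks. Test compounds applied at 32 µM.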

[3] = molecular target: Neuronal acetylcholine receptor; alpha4/beta2 (Rattus norvegicus, UniProt P09483+P12390); assay: Displacement of L-[3H]Nicotine from alpha4beta2 nAChR in rat brain homogenate by rapid filtration method; format: tissue-based
[4] = molecular target: Neuronal acetylcholine receptor subunit alpha-3 (Homo sapiens, UniProt P32297); assay: Displacement of [3H]epibatidine from alpha3 nAChR in human IMR32 cells; format: cell-based, IMR-32
Method in brief: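 IMR32 cell binding with [³H]-epibatidine; six-point dose–response curve in triplicate, values averaged.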

[5] = Octanol-aqueous buffer partition coefficient, log D at pH 7.4; format: physicochemical
[6] = Aqueous solubility of the compound; format: physicochemical; conditions: buffer
hERG (KCNH2) = hERG (KCNH2) (Homo sapiens, UniProt Q12809); assay: Displacement of [3H]dofetilide from human ERG expressed in HEK293 cells at 10 uM; format: cell-based; conditions: HEK293 cells expressing human ERG, probe [3H]dofetilide
Method in brief: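 Binding of [³H]dofetilide to hERG stably expressed in HEK293 cells; reported as percent inhibition of binding.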

[7] = molecular target: T1, 5-hydroxytryptamine receptor 3A (Homo sapiens, UniProt P46098); assay: Displacement of [3H]LY278584 from human 5HT3 receptor expressed in HEK293 cells; format: cell-based
T1 sequence (P46098 whole entry): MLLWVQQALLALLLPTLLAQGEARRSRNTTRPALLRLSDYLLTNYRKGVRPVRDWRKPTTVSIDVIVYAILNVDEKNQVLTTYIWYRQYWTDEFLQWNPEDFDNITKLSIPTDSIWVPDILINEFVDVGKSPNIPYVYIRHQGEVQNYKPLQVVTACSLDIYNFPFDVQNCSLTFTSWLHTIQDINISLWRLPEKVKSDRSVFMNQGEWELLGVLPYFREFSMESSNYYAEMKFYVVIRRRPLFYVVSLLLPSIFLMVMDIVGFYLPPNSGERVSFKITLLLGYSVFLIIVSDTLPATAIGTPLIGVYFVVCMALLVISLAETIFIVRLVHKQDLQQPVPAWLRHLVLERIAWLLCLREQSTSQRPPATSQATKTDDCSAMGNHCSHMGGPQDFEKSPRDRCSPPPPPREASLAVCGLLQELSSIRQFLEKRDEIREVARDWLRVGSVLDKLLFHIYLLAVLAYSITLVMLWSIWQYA
Method in brief: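 HEK293 cells expressing human 5-HT₃; [³H]-LY278584 binding, six-point dose–response curve in triplicate, values averaged.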

[8] = Intrinsic clearance in human liver microsomes at 1 uM at pH 7.4 after 30 mins; format: ADME, Microsome
Method in brief: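 Pooled liver microsomes in phosphate buffer pH 7.4, 1 μM substrate; sampled at 30 min.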

[9] = Drug concentration in Sprague-Dawley rat brain at 5 mg/kg, sc after 1 hr; format: ADME, organism-based; design: dose 5 mg/kg, route subcutaneous; conditions: read-out: Drug uptake
Method in brief: (§1)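 Male Sprague-Dawley rats (n = 3) given 5 mg/kg s.c.; brain, plasma and CSF levels assessed 1 h post dose.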

[10] = Plasma concentration in Sprague-Dawley rat at 5 mg/kg, sc after 1 hr; format: ADME, organism-based; design: dose 5 mg/kg, route subcutaneous; method in brief: as §1
[11] = Ratio of drug level in brain to plasma in Sprague-Dawley rat at 5 mg/kg, sc after 1 hr; format: ADME, organism-based; design: dose 5 mg/kg, route subcutaneous
Method in brief: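 Male Sprague-Dawley rats (n = 3) received a single subcutaneous dose of 5 mg/kg. Brain, plasma and CSF drug levels were assessed 1 h post dose, and the brain level was expressed relative to the plasma level.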

[12] = Drug concentration in Sprague-Dawley rat CSF at 5 mg/kg, sc after 1 hr; format: ADME, organism-based, Cerebrospinal fluid; design: dose 5 mg/kg, route subcutaneous; conditions: read-out: Drug uptake; method in brief: as §1

Sequence of Neuronal acetylcholine receptor subunit alpha-7 (Q05941 whole entry): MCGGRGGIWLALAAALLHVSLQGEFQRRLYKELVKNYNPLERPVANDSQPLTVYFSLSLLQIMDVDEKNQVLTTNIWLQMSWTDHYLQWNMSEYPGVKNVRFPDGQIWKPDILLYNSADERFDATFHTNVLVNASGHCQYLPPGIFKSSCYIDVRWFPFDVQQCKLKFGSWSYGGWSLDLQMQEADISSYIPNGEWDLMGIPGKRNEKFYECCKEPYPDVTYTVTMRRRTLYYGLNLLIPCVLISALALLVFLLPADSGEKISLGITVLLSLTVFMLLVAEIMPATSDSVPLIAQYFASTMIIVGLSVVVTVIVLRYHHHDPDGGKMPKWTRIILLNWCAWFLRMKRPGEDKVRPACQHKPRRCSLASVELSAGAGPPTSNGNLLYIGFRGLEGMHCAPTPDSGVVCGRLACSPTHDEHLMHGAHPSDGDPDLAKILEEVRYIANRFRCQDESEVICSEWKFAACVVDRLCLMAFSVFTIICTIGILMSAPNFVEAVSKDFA
Sequence of Neuronal acetylcholine receptor subunit alpha-7 (Rattus norvegicus) (Q05941 whole entry): as above
Sequence of Neuronal acetylcholine receptor; alpha4/beta2 (P09483 whole entry): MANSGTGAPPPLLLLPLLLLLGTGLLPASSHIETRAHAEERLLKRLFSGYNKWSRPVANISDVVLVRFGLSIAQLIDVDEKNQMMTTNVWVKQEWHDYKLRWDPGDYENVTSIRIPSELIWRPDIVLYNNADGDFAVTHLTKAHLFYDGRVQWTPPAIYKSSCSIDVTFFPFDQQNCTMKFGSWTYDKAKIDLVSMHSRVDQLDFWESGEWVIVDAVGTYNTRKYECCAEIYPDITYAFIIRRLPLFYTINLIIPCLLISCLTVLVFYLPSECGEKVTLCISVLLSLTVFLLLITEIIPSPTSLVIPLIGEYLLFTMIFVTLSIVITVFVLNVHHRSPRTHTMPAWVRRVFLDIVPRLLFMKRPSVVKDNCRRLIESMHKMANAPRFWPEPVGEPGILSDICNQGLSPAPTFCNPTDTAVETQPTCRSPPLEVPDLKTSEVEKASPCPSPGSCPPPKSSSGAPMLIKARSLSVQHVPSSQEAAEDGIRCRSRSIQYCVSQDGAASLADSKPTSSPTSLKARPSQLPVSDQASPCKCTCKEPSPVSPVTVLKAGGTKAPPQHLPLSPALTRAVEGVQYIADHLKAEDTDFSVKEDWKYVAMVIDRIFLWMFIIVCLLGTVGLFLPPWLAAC
Sequence of Neuronal acetylcholine receptor; alpha4/beta2 (P12390 whole entry): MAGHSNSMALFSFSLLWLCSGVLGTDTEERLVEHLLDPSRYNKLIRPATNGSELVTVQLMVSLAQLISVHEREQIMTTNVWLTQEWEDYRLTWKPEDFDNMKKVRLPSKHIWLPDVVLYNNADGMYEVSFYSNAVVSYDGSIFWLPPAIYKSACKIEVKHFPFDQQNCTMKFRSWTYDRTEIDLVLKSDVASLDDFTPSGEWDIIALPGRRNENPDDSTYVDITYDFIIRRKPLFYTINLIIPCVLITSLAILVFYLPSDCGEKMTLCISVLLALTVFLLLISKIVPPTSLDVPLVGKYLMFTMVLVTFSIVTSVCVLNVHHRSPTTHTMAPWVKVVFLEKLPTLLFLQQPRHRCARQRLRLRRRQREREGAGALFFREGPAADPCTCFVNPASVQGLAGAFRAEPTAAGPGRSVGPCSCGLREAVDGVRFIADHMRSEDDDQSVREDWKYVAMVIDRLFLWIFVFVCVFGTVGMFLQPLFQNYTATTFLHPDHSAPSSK
Sequence of Neuronal acetylcholine receptor subunit alpha-3 (P32297 whole entry): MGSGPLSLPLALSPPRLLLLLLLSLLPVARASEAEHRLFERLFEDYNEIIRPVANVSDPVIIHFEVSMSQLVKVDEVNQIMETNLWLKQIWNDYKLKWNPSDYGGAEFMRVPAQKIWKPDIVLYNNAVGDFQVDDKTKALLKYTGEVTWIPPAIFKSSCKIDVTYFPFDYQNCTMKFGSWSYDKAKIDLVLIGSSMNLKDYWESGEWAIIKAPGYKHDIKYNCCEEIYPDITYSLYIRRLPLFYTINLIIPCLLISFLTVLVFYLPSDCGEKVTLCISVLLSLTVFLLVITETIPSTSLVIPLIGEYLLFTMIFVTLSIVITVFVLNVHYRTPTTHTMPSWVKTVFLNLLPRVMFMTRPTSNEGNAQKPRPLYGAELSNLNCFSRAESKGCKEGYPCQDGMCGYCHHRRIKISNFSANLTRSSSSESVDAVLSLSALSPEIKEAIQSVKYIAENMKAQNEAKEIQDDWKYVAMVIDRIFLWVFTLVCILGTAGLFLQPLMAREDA
Sequence of hERG (KCNH2) (Q12809 whole entry): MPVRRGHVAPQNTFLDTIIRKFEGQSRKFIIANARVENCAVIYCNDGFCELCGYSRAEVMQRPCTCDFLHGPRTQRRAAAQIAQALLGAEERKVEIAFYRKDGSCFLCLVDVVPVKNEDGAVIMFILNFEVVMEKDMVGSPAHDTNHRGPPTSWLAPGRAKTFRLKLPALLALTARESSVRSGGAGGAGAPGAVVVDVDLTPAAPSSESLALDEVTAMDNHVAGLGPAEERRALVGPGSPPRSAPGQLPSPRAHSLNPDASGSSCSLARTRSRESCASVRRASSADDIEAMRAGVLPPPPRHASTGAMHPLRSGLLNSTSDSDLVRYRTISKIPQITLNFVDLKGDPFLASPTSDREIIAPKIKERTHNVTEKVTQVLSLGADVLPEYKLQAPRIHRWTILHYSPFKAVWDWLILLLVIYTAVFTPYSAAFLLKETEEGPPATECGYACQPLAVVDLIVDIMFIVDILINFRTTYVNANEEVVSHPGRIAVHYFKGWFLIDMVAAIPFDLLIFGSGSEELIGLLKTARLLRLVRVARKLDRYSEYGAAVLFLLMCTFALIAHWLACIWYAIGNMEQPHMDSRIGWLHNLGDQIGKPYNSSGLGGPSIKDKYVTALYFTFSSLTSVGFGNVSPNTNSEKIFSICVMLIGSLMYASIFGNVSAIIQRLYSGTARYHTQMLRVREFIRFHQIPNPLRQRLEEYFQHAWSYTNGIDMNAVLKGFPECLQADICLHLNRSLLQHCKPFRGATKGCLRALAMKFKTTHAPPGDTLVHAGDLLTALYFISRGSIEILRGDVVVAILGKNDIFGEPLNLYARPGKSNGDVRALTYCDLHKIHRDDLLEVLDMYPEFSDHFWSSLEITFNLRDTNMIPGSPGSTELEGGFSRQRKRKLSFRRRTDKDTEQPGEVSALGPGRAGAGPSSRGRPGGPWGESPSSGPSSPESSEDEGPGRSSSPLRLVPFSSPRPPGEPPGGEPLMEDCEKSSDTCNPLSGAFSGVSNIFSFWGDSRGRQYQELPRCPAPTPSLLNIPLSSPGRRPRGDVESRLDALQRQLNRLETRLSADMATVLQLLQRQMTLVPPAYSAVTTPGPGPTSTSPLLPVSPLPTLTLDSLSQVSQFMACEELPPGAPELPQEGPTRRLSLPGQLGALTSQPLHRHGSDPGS

Compound | Ki [1] | Activity [2] | IC50 [3] | other results
O=C(Oc1ccc(-c2ccccc2)cc1)N1CCN2CCC1CC2 | 215 nM | 111% | – | –
O=C(c1ccccc1)c1cc(OC(=O)N2CCN3CCC2CC3)ccc1Br | 16 nM | 201% | 2040 nM | IC50 [4]: 1390 nM
O=C(Oc1cccc(-c2ccccc2)c1)N1CCN2CCC1CC2 | 9 nM | 9% | – | –
O=S(=O)(c1ccc(Br)cc1)N1CCN2CCC1CC2 | > 4720 nM | – | – | –
Cc1cc(OC(=O)N2CCN3CCC2CC3)ccc1Br | 50 nM | 83% | 7220 nM | IC50 [4]: 4020 nM
CN1CCCN(C(=O)Oc2ccc(Br)cc2)CC1 | > 5710 nM | 10% | – | –
O=C(Oc1ccc(Cl)c(Cl)c1)N1CCN2CCC1CC2 | 31 nM | 195% | – | –
O=C(Oc1cccc(Oc2ccccc2)c1)N1CCN2CCC1CC2 | 13 nM | 40% | – | –
O=C(Oc1ccccc1Br)N1CCN2CCC1CC2 | 725 nM | – | – | –
O=C(Oc1cccc(F)c1)N1CCN2CCC1CC2 | 35 nM | 47% | 1060 nM | –
O=C(c1ccccc1)c1ccc(OC(=O)N2CCN3CCC2CC3)cc1 | 95 nM | 35% | – | –
O=C(Oc1ccccc1)N1CCN2CCC1CC2 | 739 nM | 99% | 1040 nM | –
O=C(Oc1ccc(Br)cc1)N1CCN2CCC1CC2 [SSR180711] | – | 158% | > 5000 nM | IC50 [4]: > 6480 nM; logD [5]: 2.1; solubility [6]: > 65 µg/mL; inhibition at 10 µM (hERG (KCNH2)): 46%; IC50 [7]: > 3160 nM; CLint scaled at 1 µM [8]: < 6.8 mL/min/kg; concentration at 1 h [9]: 5460 ng/g; concentration at 1 h [10]: 648 ng/mL; Kp at 1 h [11]: 9.1; concentration at 1 h [12]: 774 nM
O=C(Oc1ccc(Br)cc1)N1CCCN2CCC1CC2 | 383 nM | 27% | > 10000 nM | –
C[C@@H]1CN(C(=O)Oc2ccc(Br)cc2)C[C@H](C)N1 | > 5000 nM | < 0.1% | – | –
C[C@@H]1CN(C(=O)Oc2ccc(Br)cc2)CCN1 | > 5000 nM | < 0.1% | – | –
O=C(Oc1ccc(Oc2ccccc2)cc1)N1CCN2CCC1CC2 | 212 nM | 241% | – | –
O=C(Oc1ccc(Br)cc1)N1CCN2CCC(CC2)C1 | 763 nM | – | > 10000 nM | –
O=C(Oc1ccc(Cl)c(F)c1)N1CCN2CCC1CC2 | 86 nM | 110% | 6980 nM | IC50 [4]: 9960 nM
O=C(Nc1ccc(Br)cc1)OC1CN2CCC1C2 (configuration not stated) [QUINUCLIDINE CARBAMATE] | – | 90% | – | –
O=C(c1ccccc1)c1cccc(OC(=O)N2CCN3CCC2CC3)c1 | 11 nM | 98% | 2610 nM | –

Compound | Ki [1] | Activity [2] | IC50 [3] | other results
O=C(Oc1ccc2ccccc2c1)N1CCN2CCC1CC2 | 23 nM | 175% | 9880 nM | IC50 [4]: 4910 nM; logD [5]: 2.3; solubility [6]: > 65 µg/mL; inhibition at 10 µM (hERG (KCNH2)): 8%; IC50 [7]: > 3160 nM; CLint scaled at 1 µM [8]: 12 mL/min/kg; concentration at 1 h [9]: 5290 ng/g; concentration at 1 h [10]: 463 ng/mL; Kp at 1 h [11]: 11.6; concentration at 1 h [12]: 343 nM
O=C(Cc1ccc(Br)cc1)N1CCN2CCC1CC2 | > 5000 nM | 1.7% | – | –
O=C(OCc1ccccc1)N1CCN2CCC1CC2 | 3350 nM | – | – | –
O=C(Oc1ccc(-c2ccncc2)cc1)N1CCN2CCC1CC2 | 207 nM | 191% | – | –
O=C(Nc1ccc(Br)cc1)N1CCN2CCC1CC2 | 328 nM | – | – | –
S=C(Oc1ccccc1)N1CCN2CCC1CC2 | 749 nM | 28% | – | –
Cc1cccc(OC(=O)N2CCN3CCC2CC3)c1 | 25 nM | 46% | – | –
O=C(Oc1ccc(Cl)cc1)N1CCN2CCC1CC2 | 79 nM | 145% | > 5000 nM | IC50 [4]: > 5000 nM
O=C(Oc1ccc(F)cc1)N1CCN2CCC1CC2 | 537 nM | 100% | 1780 nM | –
C[C@@H]1CN(C(=O)Oc2ccc(Br)cc2)[C@@H](C)CN1 | > 5000 nM | – | – | –
Cc1ccc(OC(=O)N2CCN3CCC2CC3)cc1 | 178 nM | 202% | – | –
O=C(Oc1ccccc1Cl)N1CCN2CCC1CC2 | 868 nM | – | – | –
COc1cccc(OC(=O)N2CCN3CCC2CC3)c1 | 79 nM | 26% | – | –
COc1ccc(OC(=O)N2CCN3CCC2CC3)cc1 | 201 nM | 126% | – | –
O=C(Oc1cccc(Cl)c1)N1CCN2CCC1CC2 | 32 nM | 77% | 3500 nM | –
O=C(Oc1ccc(-c2ccccn2)cc1)N1CCN2CCC1CC2 | 354 nM | 174% | – | –
O=C(Oc1ccc(Br)c(Cl)c1)N1CCN2CCC1CC2 | 33 nM | 203% | 7120 nM | IC50 [4]: 2090 nM
O=c1c(Br)ccc2n1C[C@@H]1CNC[C@H]2C1 | – | – | – | IC50 [4]: 15.6 nM
O=C(Oc1ccc(-c2cccnc2)cc1)N1CCN2CCC1CC2 | 203 nM | 189% | > 5000 nM | –
O=C(Oc1cccc(Br)c1)N1CCN2CCC1CC2 | 9.5 nM | 70% | – | –
